≈ marks a conversion by molar mass, not a printed value.
Legend:
[1] = Cytotoxicity against human WS1 cells assessed as reduction in cell viability incubated for 72 hrs by alamar blue assay; format: cell-based; conditions: WS1, 72 h
How it was run: (§1)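 Cells seeded in 384-well plates and dosed 24 h after plating, in quadruplicate. Viability was read by alamarBlue fluorescence at 72 h. IC50 came from nonlinear regression as the mean of 4 replicates. Growth media carried 10% FBS and 1% pen/strep: UCH1/UCH2 in 4:1 IMDM:RPMI-1640 in gel-coated flasks; A431, PANC1 and WS1 in DMEM; DU145 and MCF7 in MEM; 5637 in RPMI-1640.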

DU-145 = assay: Cytotoxicity against human DU-145 cells assessed as reduction in cell viability incubated for 72 hrs by alamar blue assay; format: functional, cell-based; conditions: DU-145, 72 h; how it was run: as §1
MCF7 = assay: Cytotoxicity against human MCF7 cells assessed as reduction in cell viability incubated for 72 hrs by alamar blue assay; format: functional, cell-based; conditions: MCF7, 72 h; how it was run: as §1
5637 [2] = assay: Cytotoxicity against human 5637 cells assessed as reduction in cell viability incubated for 72 hrs by alamar blue assay; format: functional, cell-based; conditions: Homo sapiens, 5637, 72 h; how it was run: as §1
[3] = Cytotoxicity against human UCH2 cells assessed as reduction in cell viability incubated for 72 hrs by alamar blue assay; format: functional, cell-based; conditions: UCH2, 72 h; how it was run: as §1
A-431 = assay: Cytotoxicity against human A-431 cells assessed as reduction in cell viability incubated for 72 hrs by alamar blue assay; format: functional, cell-based; conditions: A-431, 72 h; how it was run: as §1
[4] = Cytotoxicity against human UCH1 cells assessed as reduction in cell viability incubated for 72 hrs by alamar blue assay; format: functional, cell-based; conditions: UCH1, 72 h; how it was run: as §1
PANC-1 [5] = assay: Cytotoxicity against human PANC1 cells assessed as reduction in cell viability incubated for 72 hrs by alamar blue assay; format: functional, cell-based; conditions: PANC-1, 72 h; how it was run: as §1
Cryptococcus neoformans = assay: Antifungal activity against Cryptococcus neoformans; format: functional
PANC-1 [6] = assay: Cytotoxicity against human PANC1 cells assessed as reduction in cell viability incubated upto 72 hrs by MTT assay; format: functional, cell-based; conditions: PANC-1, 72 h
5637 [7] = assay: Cytotoxicity against human 5637 cells assessed as reduction in cell viability incubated for 3 hrs by MTT assay; format: functional, cell-based; conditions: Homo sapiens, 5637, 3 h
K562 = assay: Cytotoxicity against human K562 cells; format: functional, cell-based
L1210 = assay: Cytotoxicity against mouse L1210 cells; format: functional, cell-based
[8] = system: Feline immunodeficiency virus; assay: Antiviral activity against Feline immunodeficiency virus; format: functional, organism-based

SMILES	IC50 [1] [µM]	IC50 (DU-145) [µM]	IC50 (MCF7) [µM]	IC50 5637 [2] [µM]	IC50 [3] [µM]	IC50 (A-431) [µM]	IC50 [4] [µM]	IC50 (PANC-1 [5]) [µM]	MIC (Cryptococcus neoformans) [µg/mL]	IC50 (PANC-1 [6]) [µM]	IC50 5637 [7] [µM]	IC50 (K562) [µM]	IC50 (L1210) [µM]	EC50 [8] [µM]
Cc1nn(C)c2c1SSC(C#N)=N2	> 100	40	> 100	81	> 100	> 100	> 100	> 100						
COc1ccc(/N=c2\ssnc2Cl)cc1									8 (≈ 30.9 µM)					
N#CSCCN1CCN(c2nssc2=O)CC1	17	3.3	5.4	39	14	25	12	11						
Cc1[nH]c2ccccc2c1CCNCc1ccc(/C=C/C(=O)NO)cc1 [PANOBINOSTAT]										1				
Cc1ccc(Nc2nccc(N(C)c3ccc4c(C)n(C)nc4c3)n2)cc1S(N)(=O)=O [PAZOPANIB]											15			
Clc1nss/c1=N\c1ccc(Br)cc1	> 100	48	11	36	51	> 100	43	35						
Clc1nss/c1=N\c1cc(-c2ccccc2)n[nH]1	> 100	11	9.3	16	38	> 100	59	23						
O=S(=O)(Nc1nccs1)c1ccc(/N=c2\ssnc2Cl)cc1	> 100	92	49	27	36	> 100	30	97						
N#Cc1cnn(CCc2ccccc2)c1/N=c1\ssnc1Cl												3	5	
Clc1nss/c1=N\c1nccs1	24	8.1	45	15	22	17	10	24						
Clc1nss/c1=N\c1ccc(OCc2ccccc2)cc1	> 100	45	50	13	> 100	> 100	44	> 100						
CCCCOc1ccc(/N=c2\ssnc2Cl)cc1	> 100	52	42	18	48	> 100	54	> 100						
N#CSCCN1CCN(c2nss/c2=N\c2ccccc2)CC1	> 100	14	32	93	38	> 100	38	16						
CCOC(=O)c1c2nssc-2c(Cl)c1Cl														0.31
Clc1nss/c1=N\c1cccc(Br)c1	94	27	6.7	53	59	> 100	40	38						
O=c1ssnc1N1CCN(CCSc2nc3ccccc3s2)CC1	92	22	9.9	33	31	90	25	77						
FC(F)(F)Oc1ccc(/N=c2\ssnc2Cl)cc1Br	> 100	52	73	36	85	100	34	> 100						
N#Cc1ccccc1/N=c1\ssnc1Cl									8 (≈ 31.5 µM)					
Clc1nss/c1=N\c1ccc2c(c1)OCO2	84	17	19	32	22	95	28	24						

Source: ChEMBL document CHEMBL4819119, “Design and evaluation of 1,2,3-dithiazoles and fused 1,2,4-dithiazines as anti-cancer agents” (Bioorg Med Chem Lett, 2021)
